In publication PMC3726261 (Cancer, 2012):

How the values were obtained:
[1] = system: recurrent metastatic liposarcoma; settings: patients with recurrent metastatic liposarcoma; cited from earlier work
[2] = system: prostate-specific antigen levels; settings: small percentage of prostate cancer patients; cited from earlier work
[3] = Pharmacokinetics: plasma R-150033 by LC-MS/MS after oral efatutazone; format: in vivo, human; settings: 0.10 to 1.15 mg twice daily; single and multiple doses
In short: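 Adults with advanced solid malignancies took oral doses twice daily in 21-day cycles, in cohorts of 3 to 6 at 0.10–1.15 mg. Plasma was sampled at baseline and 0.5, 1, 2, 3, 4, 6 and 8–10 h after the first dose on day 1 of cycles 1 and 2. Active metabolite R-150033 was measured by validated LC-MS/MS. AUC, Cmax and Tmax were derived; accumulation was AUC0-tau/AUC0–12, and steady state was judged from trough levels.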

## CCc1ccc(CCOc2ccc(CC3SC(=O)NC3=O)cc2)nc1 (stereo not drawn) [pioglitazone]
[1]
  Disease stabilization: prolonged disease stabilization

## CN(CCOc1ccc(CC2SC(=O)NC2=O)cc1)c1ccccn1 (stereo not drawn) [rosiglitazone]
[2]
  Effect on prostate-specific antigen levels: either decreased or prolonged the stabilization of prostate-specific antigen levels

## Cc1cc(Oc2ccc3nc(COc4ccc(CC5SC(=O)NC5=O)cc4)n(C)c3c2)cc(C)c1N (stereo not drawn) [R-150033]
[3]
  Dose proportionality of exposure (AUC and Cmax): dose proportional
